Values after ≈ are worked out from the molar mass of the structure shown.
Legend:
Type in all cases: functional
[1] = system: Pseudomonas aeruginosa; test: in vitro antibacterial activity against Pseudomonas aeruginosa Tsuchijima
[2] = system: Staphylococcus aureus; test: In vitro for antibacterial activity against Staphylococcus aureus 209P JC-1
[3] = system: Escherichia coli; test: In vitro antibacterial activity against Escherichia coli NIHJ JC-2
[4] = system: Escherichia coli; test: Compound was evaluated in vivo for oral antibacterial activity against Escherichia coli P-5101 at a dose of 9E6
Outline: (§1)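 Mice were given a systemic infection and then treated by the oral route. Challenge doses in cells per mouse were 5 × 10^8 for S. aureus 50774, 9 × 10^6 for E. coli P-5101 and 4 × 10^3 for P. aeruginosa 12. The protective dose is given in mg/kg.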

[5] = system: Pseudomonas aeruginosa; test: Compound was evaluated in vivo for oral antibacterial activity against Pseudomonas aeruginosa 12 at a dose of 4E3; outline: as §1
[6] = system: Staphylococcus aureus; test: Compound was evaluated in vivo for oral antibacterial activity against Staphylococcus aureus 50774 at a dose of 5E8; outline: as §1
[7] = system: Pseudomonas aeruginosa; test: Compound was evaluated in vivo for oral antibacterial activity iagainst Pseudomonas aeruginosa 12 at a dose of 4E3; outline: as §1

| SMILES | MIC [1] [µg/mL] | MIC [2] [µg/mL] | MIC [3] [µg/mL] | ED50 [4] [mg/kg] | ED50 [5] [mg/kg] | ED50 [6] [mg/kg] | ED50 [7] [mg/kg] |
| --- | --- | --- | --- | --- | --- | --- | --- |
| CCn1cc(C(=O)O)c(=O)c2cc(F)c(N3CCC(O)CC3)nc21 | 6.25 (≈ 18.6 µM) | 0.78 (≈ 2.33 µM) | 3.13 (≈ 9.33 µM) |  |  |  |  |
| CCn1cc(C(=O)O)c(=O)c2cc(F)c(N3CCC(NC=O)C3)nc21 (centres undefined) | 3.13 (≈ 8.99 µM) | 0.78 (≈ 2.24 µM) | 0.78 (≈ 2.24 µM) |  |  |  |  |
| CCn1cc(C(=O)O)c(=O)c2cc(F)c(N3CCC(OC=O)C3)nc21 (centres undefined) | 3.13 (≈ 8.96 µM) | 0.39 (≈ 1.12 µM) | 1.56 (≈ 4.47 µM) |  |  |  |  |
| CCn1cc(C(=O)O)c(=O)c2cc(F)c(N3CCC(NC)C3)nc21 (centres undefined) | 1.56 (≈ 4.67 µM) | 0.39 (≈ 1.17 µM) | 0.2 (≈ 0.598 µM) | 1.4 | 6.5 | 4.8 |  |
| CN(C)C1CCN(c2nc3c(cc2F)c(=O)c(C(=O)O)cn3CCF)C1 (centres undefined) | 6.25 (≈ 17.1 µM) | 0.78 (≈ 2.13 µM) | 0.2 (≈ 0.546 µM) |  |  |  |  |
| NC1CCN(c2nc3c(cc2F)c(=O)c(C(=O)O)cn3CCF)C1 (centres undefined) | 0.39 (≈ 1.15 µM) | 0.39 (≈ 1.15 µM) | 0.1 (≈ 0.296 µM) | 2.8 | 6.3 | 4.6 |  |
| CCn1cc(C(=O)O)c(=O)c2cc(F)c(N3CC(N)C3)nc21 | 0.78 (≈ 2.55 µM) | 0.78 (≈ 2.55 µM) | 0.1 (≈ 0.326 µM) | 4.1 | 12.5 | 8.8 |  |
| C=Cn1cc(C(=O)O)c(=O)c2cc(F)c(N3CC(N)C3)nc21 | 0.39 (≈ 1.28 µM) | 1.56 (≈ 5.13 µM) | 0.1 (≈ 0.329 µM) |  |  |  |  |
| C=Cn1cc(C(=O)O)c(=O)c2cc(F)c(N3CCC(NC(C)=O)C3)nc21 (centres undefined) | 12.5 (≈ 34.7 µM) | 1.56 (≈ 4.33 µM) | 0.78 (≈ 2.16 µM) |  |  |  |  |
| CNC1CCN(c2nc3c(cc2F)c(=O)c(C(=O)O)cn3CCF)C1 (centres undefined) | 0.78 (≈ 2.21 µM) | 0.78 (≈ 2.21 µM) | 0.2 (≈ 0.568 µM) | 2.8 | 19.3 | 15 |  |
| CCn1cc(C(=O)O)c(=O)c2cc(F)c(N3CCC(NN)C3)nc21 (centres undefined) | 12.5 (≈ 37.3 µM) | 0.39 (≈ 1.16 µM) | 1.56 (≈ 4.65 µM) |  |  |  |  |
| CC(=O)N(C)C1CCN(c2nc3c(cc2F)c(=O)c(C(=O)O)cn3CCF)C1 (centres undefined) | 25 (≈ 63.4 µM) | 0.39 (≈ 0.989 µM) | 1.56 (≈ 3.96 µM) |  |  |  |  |
| CCn1cc(C(=O)O)c(=O)c2cc(F)c(N3CCC(NCC(F)(F)F)C3)nc21 (centres undefined) | 50 (≈ 124 µM) | 0.78 (≈ 1.94 µM) | 1.56 (≈ 3.88 µM) |  |  |  |  |
| CCn1cc(C(=O)O)c(=O)c2cc(F)c(N3CCC(CNC(C)=O)CC3)nc21 | 25 (≈ 64 µM) | 0.78 (≈ 2 µM) | 1.56 (≈ 4 µM) |  |  |  |  |
| CCn1cc(C(=O)O)c(=O)c2cc(F)c(N3CCC(N(C)C)C3)nc21 (centres undefined) | 6.25 (≈ 17.9 µM) | 1.56 (≈ 4.48 µM) | 0.78 (≈ 2.24 µM) |  |  |  |  |
| CCn1cc(C(=O)O)c(=O)c2cc(F)c(N3CCCC(N)C3)nc21 (centres undefined) | 6.25 (≈ 18.7 µM) | 0.78 (≈ 2.33 µM) | 0.78 (≈ 2.33 µM) |  |  |  |  |
| C=Cn1cc(C(=O)O)c(=O)c2cc(F)c(N3CCC(NC=O)C3)nc21 (centres undefined) | 3.13 (≈ 9.04 µM) | 0.78 (≈ 2.25 µM) | 0.39 (≈ 1.13 µM) |  |  |  |  |
| CCn1cc(C(=O)O)c(=O)c2cc(F)c(N3CCC(CN)CC3)nc21 | 12.5 (≈ 35.9 µM) | 0.39 (≈ 1.12 µM) | 1.56 (≈ 4.48 µM) |  |  |  |  |
| CCn1cc(C(=O)O)c(=O)c2cc(F)c(N3CC(N)C(O)C3)nc21 (centres undefined) | 3.13 (≈ 9.31 µM) | 1.56 (≈ 4.64 µM) | 1.56 (≈ 4.64 µM) |  |  |  |  |
| C=Cn1cc(C(=O)O)c(=O)c2cc(F)c(N3CCC(N)C3)nc21 (centres undefined) | 0.2 (≈ 0.628 µM) | 0.2 (≈ 0.628 µM) | 0.025 (≈ 0.0785 µM) | 0.72 | 1.6 | 1.6 |  |
| CCn1cc(C(=O)O)c(=O)c2cc(F)c(N3CCCC(O)C3)nc21 (centres undefined) | 25 (≈ 74.6 µM) | 1.56 (≈ 4.65 µM) | 3.13 (≈ 9.33 µM) |  |  |  |  |
| CCn1cc(C(=O)O)c(=O)c2cc(F)c(N3CCC(N(C)C(C)=O)C3)nc21 (centres undefined) | 25 (≈ 66.4 µM) | 0.78 (≈ 2.07 µM) | 6.25 (≈ 16.6 µM) |  |  |  |  |

| SMILES | MIC [1] [µg/mL] | MIC [2] [µg/mL] | MIC [3] [µg/mL] | ED50 [4] [mg/kg] | ED50 [5] [mg/kg] | ED50 [6] [mg/kg] | ED50 [7] [mg/kg] |
| --- | --- | --- | --- | --- | --- | --- | --- |
| CCn1cc(C(=O)O)c(=O)c2cc(F)c(N3CCC(NC(=O)c4ccccc4)CC3)nc21 | > 100 | 1.56 (≈ 3.56 µM) | 12.5 (≈ 28.5 µM) |  |  |  |  |
| CC(=O)NC1CCN(c2nc3c(cc2F)c(=O)c(C(=O)O)cn3CCF)C1 (centres undefined) | 25 (≈ 65.7 µM) | 1.56 (≈ 4.1 µM) | 1.56 (≈ 4.1 µM) |  |  |  |  |
| CCn1cc(C(=O)O)c(=O)c2cc(F)c(N3CCC(NC(C)=O)C3)nc21 (centres undefined) | 6.25 (≈ 17.2 µM) | 0.78 (≈ 2.15 µM) | 6.25 (≈ 17.2 µM) |  |  |  |  |
| CCn1cc(C(=O)O)c(=O)c2cc(F)c(N3CCC(N)CC3)nc21 | 1.56 (≈ 4.67 µM) | 0.2 (≈ 0.598 µM) | 0.2 (≈ 0.598 µM) | 6.3 |  | > 25 | 16.2 |
| CCn1cc(C(=O)O)c(=O)c2cc(F)c(N3CCC(Cl)C3)nc21 (centres undefined) | 12.5 (≈ 36.8 µM) | 0.2 (≈ 0.589 µM) | 0.39 (≈ 1.15 µM) |  |  |  |  |
| C=Cn1cc(C(=O)O)c(=O)c2cc(F)c(N3CCC(NCC(F)(F)F)C3)nc21 (centres undefined) | 100 (≈ 250 µM) | 1.56 (≈ 3.9 µM) | 6.25 (≈ 15.6 µM) |  |  |  |  |
| CCCNC1CCN(c2nc3c(cc2F)c(=O)c(C(=O)O)cn3CC)C1 (centres undefined) | > 100 | 25 (≈ 69 µM) | 6.25 (≈ 17.2 µM) |  |  |  |  |
| CCn1cc(C(=O)O)c(=O)c2cc(F)c(N3CCCC(C(N)=O)C3)nc21 (centres undefined) | 50 (≈ 138 µM) | 6.25 (≈ 17.2 µM) | 12.5 (≈ 34.5 µM) |  |  |  |  |
| C=Cn1cc(C(=O)O)c(=O)c2cc(F)c(N3CCC(N(C)C)C3)nc21 (centres undefined) | 3.13 (≈ 9.04 µM) | 3.13 (≈ 9.04 µM) | 0.39 (≈ 1.13 µM) |  |  |  |  |
| CCn1cc(C(=O)O)c(=O)c2cc(F)c(N3CC(OC)C3)nc21 | 6.25 (≈ 19.5 µM) | 0.78 (≈ 2.43 µM) | 3.13 (≈ 9.74 µM) |  |  |  |  |
| C=Cn1cc(C(=O)O)c(=O)c2cc(F)c(N3CCC(N(C)C(C)=O)C3)nc21 (centres undefined) | 25 (≈ 66.8 µM) | 1.56 (≈ 4.17 µM) | 3.13 (≈ 8.36 µM) |  |  |  |  |
| CCn1cc(C(=O)O)c(=O)c2cc(F)c(N3CCC(O)C3)nc21 (centres undefined) | 0.78 (≈ 2.43 µM) | 0.39 (≈ 1.21 µM) | 0.78 (≈ 2.43 µM) | 6.8 | 42 | 5.5 |  |
| CCn1cc(C(=O)O)c(=O)c2cc(F)c(N3CCC(NC(=O)C(F)(F)F)C3)nc21 (centres undefined) | 6.25 (≈ 15 µM) | 0.78 (≈ 1.87 µM) | 1.56 (≈ 3.75 µM) |  |  |  |  |
| C=Cn1cc(C(=O)O)c(=O)c2cc(F)c(N3CCC(NC)C3)nc21 (centres undefined) | 0.78 (≈ 2.35 µM) | 0.78 (≈ 2.35 µM) | 0.1 (≈ 0.301 µM) | 2 | 3.7 | 1.6 |  |
| CCn1cc(C(=O)O)c(=O)c2cc(F)c(N3CC(O)C3)nc21 | 3.13 (≈ 10.2 µM) | 0.78 (≈ 2.54 µM) | 0.78 (≈ 2.54 µM) |  |  |  |  |
| CCNC1CCN(c2nc3c(cc2F)c(=O)c(C(=O)O)cn3CC)C1 (centres undefined) | 3.13 (≈ 8.98 µM) | 0.78 (≈ 2.24 µM) | 0.78 (≈ 2.24 µM) |  |  |  |  |
| CCOC1CN(c2nc3c(cc2F)c(=O)c(C(=O)O)cn3CC)C1 | 25 (≈ 74.6 µM) | 0.78 (≈ 2.33 µM) | 3.13 (≈ 9.33 µM) |  |  |  |  |
| CCn1cc(C(=O)O)c(=O)c2cc(F)c(N3CC(N4CCOCC4)C3)nc21 | 50 (≈ 133 µM) | 1.56 (≈ 4.14 µM) | 6.25 (≈ 16.6 µM) |  |  |  |  |
| CCn1cc(C(=O)O)c(=O)c2cc(F)c(N3CCC(NC(N)=O)C3)nc21 (centres undefined) | 25 (≈ 68.8 µM) | 6.25 (≈ 17.2 µM) | 3.13 (≈ 8.61 µM) |  |  |  |  |
| CCn1cc(C(=O)O)c(=O)c2cc(F)c(N3CCNCC3)nc21 [ENOXACIN] | 0.78 (≈ 2.44 µM) | 0.78 (≈ 2.44 µM) | 0.2 (≈ 0.624 µM) | 1.8 | 9 | 10 |  |
| CCn1cc(C(=O)O)c(=O)c2cc(F)c(N3CCC(N)C3)nc21 (centres undefined) [ESAFLOXACIN] | 0.39 (≈ 1.22 µM) | 0.2 (≈ 0.624 µM) | 0.1 (≈ 0.312 µM) | 1.7 | 3.7 | 3 |  |

From ChEMBL document CHEMBL1122526, “Pyridonecarboxylic acids as antibacterial agents. 4. Synthesis and antibacterial activity of 7-(3-amino-1-pyrrolidinyl)-1-ethyl-6-fluoro-1,4 -dihydro-4-oxo-1,8-naphthyridine-3-carboxylic acid and its analogues” (1984)
